This is a sample that favours compounds with a hit; in the whole collection about 1.5% have one here.
Rpn11 block = inhibitors of human proteasome Rpn11. O00487. human 26S proteasome, Ub4-pepOG fluorescence polarization; 20S core pre-blocked with epoxomicin. inhibition, % at 20 µM. 360,000 tested, 0.59% active;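 active = inhibition at 20 µM, scaled to each plate's controls, above about 33%, limit read from the data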
Target sequence (O00487 whole entry, looked up): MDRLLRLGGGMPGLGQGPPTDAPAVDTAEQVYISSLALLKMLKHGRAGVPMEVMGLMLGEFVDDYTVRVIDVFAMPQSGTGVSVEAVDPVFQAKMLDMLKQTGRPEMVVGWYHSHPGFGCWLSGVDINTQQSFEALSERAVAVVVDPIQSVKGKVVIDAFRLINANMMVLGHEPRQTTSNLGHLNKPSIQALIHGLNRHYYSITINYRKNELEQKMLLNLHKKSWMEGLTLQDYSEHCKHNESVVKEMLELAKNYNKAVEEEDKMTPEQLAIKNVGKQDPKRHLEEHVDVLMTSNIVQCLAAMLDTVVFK
HNF4A DNA FP = change in binding of human HNF4 alpha to DNA; activity change, % at 10 µM; 360,000 tested, 0.3% active; AID 1224865; HNF4a-FITC DNA binding, fluorescence polarization, 1 h; in the data active = activity change above about 30%, passing the limit was not always enough
CSN deneddyl inh = CSN deneddylation inhibition. inhibition, % at 12.5 µM. Q92905. 360,000 tested, 0.38% active. Purified CSN, SCF-Nedd8-OG deneddylation, fluorescence polarization;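 active = pattern-corrected inhibition above about 35%, with an unprinted fluorescence ratio check between 0.5 and 1.5, limit read from the data, passing the limit was not always enough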;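 note: 0% = enzyme with substrate and 100% = substrate without enzyme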
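Assay system: purified human Csn5 enzyme expressed in HEK293T cells; Input: 0.24 nM Csn5 enzyme, final concentration; Reagent: 10 nM SCFSkp2-Nedd8OG; Compound dosing: 12.5 µM single point; Times: reaction 90 min, room temperature; Technique: fluorescence polarization readout.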
TPT1 inh = C. albicans TPT1 enzyme inhibition; recombinant caTPT1, FP RNA substrate dephosphorylation; inhibition, % at 5 µM; AID 1962; 300,000 tested, 0.81% active;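 active = inhibition above the mean of all tested compounds plus 3 SD, set per screening campaign, cut at about 24% in these data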;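 note: plate controls were DMSO alone for no effect and ferristatin control at 100 nM for full effect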
Rpn11 inh conf = confirmation of human proteasome Rpn11 inhibitors | shares compounds with Rpn11 block | purified human 26S proteasome, Ub4-pepOG fluorescence polarization; proteasome pretreated with epoxomicin | inhibition, % at 20 µM | 1,900 tested, 29% active
MMP-2 counter = MMP-2 (human) inhibition counter-screen. shares compounds with Rpn11 block. recombinant MMP-2, FRET peptide cleavage fluorescence. inhibition, % at 20 µM. 1,900 tested, 4% active. AID 602330;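 note: human MMP-2 activated beforehand with APMA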
Thrombin FP = thrombin (bovine) inhibition counter-screen | bovine thrombin cleavage of Ub4-pepOG, fluorescence polarization | inhibition, % at 20 µM | 1,900 tested, 13% active | AID 602333 | shares compounds with Rpn11 block;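 active = mean inhibition at least 40% at 20 µM, or signal 3 deviations below plate average, so some actives read negative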;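 note: plate controls were thrombin with DMSO for no effect and buffer wells lacking thrombin for full effect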
* hit, by the source's call. Cut-off read from the data, not from the text of the source, unless noted: active = inhibition above about 40%; inactive = the rest.

`CC(C)(C)OC(=O)NCc1ccc(NC(=O)c2nc[nH]c2C(=O)NCCCCNC(=O)c2[nH]cnc2C(=O)Nc2ccc(CNC(=O)OC(C)(C)C)cc2)cc1` gave Rpn11 block -2.7, HNF4A DNA FP 27.3 and CSN deneddyl inh 5.6.
`CC(CSc1nc2ccccc2s1)Cn1c(N2CCCC2)nc2c1c(=O)[nH]c(=O)n2C` (centres undefined) gave Rpn11 block 34.5*, HNF4A DNA FP -0.7, CSN deneddyl inh -3.0, TPT1 inh -2.0, Rpn11 inh conf 11.1, MMP-2 counter 37.1 and Thrombin FP 7.7.
Cc1n[nH]c(C)c1N1C(=O)c2cccc3c(N4CCCCCC4)ccc(c23)C1=O was read as Rpn11 block -113.9, HNF4A DNA FP -86.2, CSN deneddyl inh -70.1 and TPT1 inh -6.9.
C[C@@H]1CN([C@H](C)CO)C(=O)c2cc(Br)cnc2O[C@@H]1CN(C)C(=O)CC1CC1 was read as Rpn11 block 3.5, HNF4A DNA FP -0.5 and CSN deneddyl inh 1.1.
O=C(O)C(Cc1ccccc1)N1C(=O)/C(=C/C=C/c2ccco2)SC1=S (centres undefined) was read as Rpn11 block 175.0*, HNF4A DNA FP -34.2, CSN deneddyl inh 77.0, Rpn11 inh conf 178.3*, MMP-2 counter 36.4 and Thrombin FP 53.5*.
For CCOC(=O)c1c(NC(=O)C(C)OC(=O)c2ccc(NC(=O)CC#N)cc2)sc2c1CCCC2 (centres undefined) the results were Rpn11 block 52.6*, HNF4A DNA FP 12.3, CSN deneddyl inh 4.5, TPT1 inh 12.8, Rpn11 inh conf 39.2, MMP-2 counter 4.6 and Thrombin FP 25.2.
`CCn1cc(C(=O)O)c(=O)c2cc(F)c(N3CCN(C(=S)Nc4ccccc4OC)CC3)cc21` gave Rpn11 block -4.8, HNF4A DNA FP 3.8, CSN deneddyl inh 0.8 and TPT1 inh -1.0.
For CC(=O)N(CCCN1CCOCC1)Cc1ccncc1 the results were Rpn11 block 39.6*, HNF4A DNA FP 18.1, CSN deneddyl inh 1.1, TPT1 inh -2.0, Rpn11 inh conf -5.5, MMP-2 counter -0.4 and Thrombin FP -10.0.
For Cc1cc(N2CCCC2)ccc1/C=N/n1cnnc1 the results were Rpn11 block 47.1*, HNF4A DNA FP 21.1, CSN deneddyl inh 28.2, TPT1 inh 3.5, Rpn11 inh conf -22.7, MMP-2 counter -58.6 and Thrombin FP -12.1.
Screening COc1ccc2cc(C(=O)Nc3ccc(Cl)cc3)sc(=O)c2c1OC returned Rpn11 block 187.7*, HNF4A DNA FP 2.6, CSN deneddyl inh 22.7, TPT1 inh 3.2, Rpn11 inh conf 39.1, MMP-2 counter 33.5 and Thrombin FP -12.4.
N#Cc1c(N)n(CCc2ccc(F)cc2)c2nc3ccccc3nc12 was read as Rpn11 block 17.1, HNF4A DNA FP 5.0, CSN deneddyl inh 25.4 and TPT1 inh 7.4.
For C#CCOCCOCCOCCNc1nc(N2CCN(C(=O)CCCCCCCCCCNC(=O)[C@H](CCC(=O)O)n3cc(CCCCCN)nn3)CC2)nc(N2CCN(C(=O)CCCCCCCCCCNC(=O)[C@@H]([C@H](C)O)n3cc(C)nn3)CC2)n1 the results were Rpn11 block -3.4, HNF4A DNA FP -1.5, CSN deneddyl inh 0.1 and TPT1 inh -1.0.
For COC(C[C@@H]1O[C@H]1[C@H](O)[C@@H](C)OCc1ccccc1)OC the results were TPT1 inh 2.6.
`Cc1ccc(C(=O)O)cc1NC(=S)NC(=O)c1ccc(-c2ccc(Cl)cc2)o1` gave Rpn11 block 48.5*, HNF4A DNA FP 1.3, CSN deneddyl inh -0.3, TPT1 inh 2.6, Rpn11 inh conf 13.2, MMP-2 counter 44.9* and Thrombin FP -22.8.
`CCCCCCCCCCCCCCC(O)C[N+](C)(CCO)CCO` (centres undefined) gave Rpn11 block 82.6*, HNF4A DNA FP 3.1, CSN deneddyl inh -1.8, Rpn11 inh conf 42.3*, MMP-2 counter -21.2 and Thrombin FP -27.3.
For O=C(CSc1ncccc1C(=O)O)c1cccc(C(F)(F)F)c1 the results were Rpn11 block 120.9*, HNF4A DNA FP 56.1*, CSN deneddyl inh -9.3, TPT1 inh -1.9, Rpn11 inh conf -4.2, MMP-2 counter -26.9 and Thrombin FP -11.8.
